Measured values: ChEMBL document CHEMBL1153240, “Microwave assisted synthesis and in vitro cytotoxicities of substituted (Z)-2-amino-5-(1-benzyl-1H-indol-3-yl)methylene-1-methyl-1H-imidazol-4(5H)-ones against human tumor cell lines” (2010)

What was measured:
Format in all cases: functional
SK-MEL-2 = assay: Cytotoxicity against human SK-MEL-2 cells; conditions: read-out: LC50 (the source's name)
Procedure, shortened: (§1)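 NCI 60-cell-line panel, five-dose response study. Effect is plotted against log10 drug concentration for each cell line. GI50 is the molar concentration giving a 50% reduction in net protein increase relative to control cells. LC50 is the concentration lethal to 50% of cells.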

SK-MEL-28 = assay: Cytotoxicity against human SK-MEL-28 cells; procedure, shortened: as §1
SK-MEL-5 = assay: Cytotoxicity against human SK-MEL-5 cells; procedure, shortened: as §1
UACC-257 = assay: Cytotoxicity against human UACC257 cells
Procedure, shortened: (§2)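 NCI 60 human tumor cell line panel, five-dose dose-response study. Cytotoxic effect was plotted against log10 drug concentration for each cell line. GI50 is the molar concentration giving 50% reduction in net protein increase versus control cells. LC50 is the concentration lethal to 50% of cells.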

IGROV-1 = assay: Cytotoxicity against human IGROV1 cells; procedure, shortened: as §1
OVCAR-3 = assay: Cytotoxicity against human OVCAR-3 cells; procedure, shortened: as §1
OVCAR-4 = assay: Cytotoxicity against human OVCAR4 cells; procedure, shortened: as §1
OVCAR-5 = assay: Cytotoxicity against human OVCAR5 cells; procedure, shortened: as §1
OVCAR-8 = assay: Cytotoxicity against human OVCAR8 cells; procedure, shortened: as §1
NCI/ADR-RES = assay: Cytotoxicity against human NCI/ADR-RES cells; procedure, shortened: as §1
SK-OV-3 = assay: Cytotoxicity against human SKOV3 cells; procedure, shortened: as §1
786-0 = assay: Cytotoxicity against human 786-0 cells; procedure, shortened: as §1
A498 = assay: Cytotoxicity against human A498 cells; procedure, shortened: as §1
ACHN = assay: Cytotoxicity against human ACHN cells; procedure, shortened: as §1
CAKI-1 = assay: Cytotoxicity against human Caki1 cells; procedure, shortened: as §1
RXF 393 = assay: Cytotoxicity against human RXF393 cells; procedure, shortened: as §1
SN12C = assay: Cytotoxicity against human SN12C cells; procedure, shortened: as §1
TK-10 = assay: Cytotoxicity against human TK10 cells; procedure, shortened: as §2
UO-31 = assay: Cytotoxicity against human UO31 cells; procedure, shortened: as §2
PC-3 = assay: Cytotoxicity against human PC3 cells; procedure, shortened: as §1
DU-145 = assay: Cytotoxicity against human DU145 cells; procedure, shortened: as §1
MCF7 = assay: Cytotoxicity against human MCF7 cells; procedure, shortened: as §1
MDA-MB-231 = assay: Cytotoxicity against human MDA-MB-231 cells; procedure, shortened: as §1
[1] = Cytotoxicity against human Hs 578T cells; procedure, shortened: as §1
BT-549 = assay: Cytotoxicity against human BT549 cells; procedure, shortened: as §1
T47D = assay: Cytotoxicity against human T47D cells; procedure, shortened: as §2
MDA-MB-468 = assay: Cytotoxicity against human MDA-MB-468 cells; procedure, shortened: as §1
HOP-92 = assay: Cytotoxicity against human HOP92 cells; procedure, shortened: as §1
SF-268 = assay: Cytotoxicity against human SF268 cells; procedure, shortened: as §1
SF-295 = assay: Cytotoxicity against human SF295 cells; procedure, shortened: as §1
[2] = read-out: LC50 (the source's name)

With `CN1C(N)=NC(=O)/C1=C/c1cn(Cc2ccccc2Br)c2ccccc12` the CC50 (SK-MEL-2) was over 100 µM, the GI50 (SK-MEL-28) was 4.14 µM and the CC50 (SK-MEL-28; [2]) was 38.4 µM. It also gave a GI50 (SK-MEL-5) of 3.38 µM, an LC50 (SK-MEL-5) of 42.3 µM and a GI50 (UACC-257) of 12.9 µM. The LC50 (UACC-257) was 66.9 µM, the GI50 (IGROV-1) was 20 µM and the CC50 (IGROV-1; [2]) was over 100 µM. For the same molecule, the GI50 (OVCAR-3) was 1.95 µM, the CC50 (OVCAR-3; [2]) was 7.35 µM and the GI50 (OVCAR-4) was 2.41 µM. The CC50 (OVCAR-4; [2]) was 25.2 µM, the GI50 (OVCAR-5) was 2.12 µM and the CC50 (OVCAR-5; [2]) was 29 µM. For the same molecule, the GI50 (OVCAR-8) was 10.1 µM, the CC50 (OVCAR-8; [2]) was over 100 µM and the GI50 (NCI/ADR-RES) was over 100 µM. The CC50 (NCI/ADR-RES; [2]) was over 100 µM, the GI50 (SK-OV-3) was 11.9 µM and the CC50 (SK-OV-3; [2]) was 49.9 µM. The GI50 (786-0) was 6.15 µM, the LC50 (786-0) was 46.2 µM and the GI50 (A498) was 13.9 µM. It also gave a CC50 (A498; [2]) of 53.1 µM, a GI50 (ACHN) of 11.8 µM and a CC50 (ACHN; [2]) of 59 µM. It also gave a GI50 (CAKI-1) of 68.1 µM, a CC50 (CAKI-1; [2]) of over 100 µM and a GI50 (RXF 393) of 2.77 µM. The CC50 (RXF 393; [2]) was 53.7 µM, the GI50 (SN12C) was 6.07 µM and the CC50 (SN12C; [2]) was 76.3 µM. It also gave a GI50 (TK-10) of 6.84 µM, a CC50 (TK-10; [2]) of over 100 µM and a GI50 (UO-31) of 7.95 µM. It also gave a CC50 (UO-31; [2]) of over 100 µM, a GI50 (PC-3) of 10.4 µM and a CC50 (PC-3; [2]) of 48.1 µM. For the same molecule, the GI50 (DU-145) was 82.1 µM, the CC50 (DU-145; [2]) was 68.8 µM and the GI50 (MCF7) was 2.25 µM. It also gave a CC50 (MCF7; [2]) of 48.1 µM, a GI50 (MDA-MB-231) of 4.07 µM and an LC50 (MDA-MB-231) of 46.7 µM. For the same molecule, the GI50 [1] was 3.97 µM, the LC50 [1] was over 100 µM and the GI50 (BT-549) was 2.05 µM. For the same molecule, the CC50 (BT-549; [2]) was over 100 µM, the GI50 (T47D) was 1.68 µM and the CC50 (T47D; [2]) was 13.1 µM. It also gave a GI50 (MDA-MB-468) of 1.69 µM, an LC50 (MDA-MB-468) of 6.9 µM and a GI50 (HOP-92) of 2.98 µM. It also gave a CC50 (HOP-92; [2]) of 44.5 µM, a GI50 (SF-268) of 5.38 µM and a CC50 (SF-268; [2]) of 59.8 µM. For the same molecule, the GI50 (SF-295) was 4.96 µM and the CC50 (SF-295; [2]) was over 100 µM.
